# Experimental data reported in ChEMBL document CHEMBL5357047, “The development of thymol-isatin hybrids as broad-spectrum antibacterial agents with potent anti-MRSA activity” (RSC Med Chem, 2024).
# Columns and labels:
# [1] = tested on: Enterococcus faecalis; experiment: Antibacterial activity against clinically isolated Enterococcus faecalis RBRJ015 assessed as inhibition of bacterial growth at 50 uM measured after 48 hrs by agar well diffusion method; assay type: functional; conditions: read-out: IZ
# [2] = tested on: Escherichia coli; experiment: Antibacterial activity against clinically isolated Escherichia coli RBRJ013 assessed as inhibition of bacterial growth at 50 uM measured after 48 hrs by agar well diffusion method; assay type: functional; conditions: read-out: IZ
# [3] = tested on: Klebsiella pneumoniae; experiment: Antibacterial activity against Klebsiella pneumoniae MTCC 109 assessed as inhibition of bacterial growth at 50 uM measured after 48 hrs by agar well diffusion method; assay type: functional; conditions: read-out: IZ
# [4] = tested on: Staphylococcus aureus; experiment: Antibacterial activity against clinically isolated Staphylococcus aureus RBRJ010 assessed as inhibition of bacterial growth at 50 uM measured after 48 hrs by agar well diffusion method; assay type: functional; conditions: read-out: IZ
# [5] = tested on: Staphylococcus aureus; experiment: Antibacterial activity against clinically isolated Methicillin-resistant Staphylococcus aureus assessed as inhibition of bacterial growth measured after 48 hrs by broth microdilution method; assay type: functional
# [6] = tested on: Staphylococcus epidermidis; experiment: Antibacterial activity against Staphylococcus epidermidis MTCC 435 assessed as inhibition of bacterial growth at 50 uM measured after 48 hrs by agar well diffusion method; assay type: functional; conditions: read-out: IZ
# [7] = tested on: Staphylococcus aureus; experiment: Antibacterial activity against Staphylococcus aureus MTCC 740 assessed as inhibition of bacterial growth at 50 uM measured after 48 hrs by agar well diffusion method; assay type: functional; conditions: read-out: IZ
# [8] = tested on: Escherichia coli; experiment: Antibacterial activity against Escherichia coli MTCC 119 assessed as inhibition of bacterial growth at 50 uM measured after 48 hrs by agar well diffusion method; assay type: functional; conditions: read-out: IZ
# [9] = tested on: Staphylococcus aureus; experiment: Antibacterial activity against Methicillin-resistant Staphylococcus aureus ATCC 33591 assessed as inhibition of bacterial growth measured after 48 hrs by broth microdilution method; assay type: functional
# [10] = tested on: Pseudomonas aeruginosa; experiment: Antibacterial activity against Pseudomonas aeruginosa MTCC 424 assessed as inhibition of bacterial growth at 50 uM measured after 48 hrs by agar well diffusion method; assay type: functional; conditions: read-out: IZ
# [11] = tested on: Klebsiella pneumoniae; experiment: Antibacterial activity against clinically isolated Klebsiella pneumoniae RBRJ024 assessed as inhibition of bacterial growth at 50 uM measured after 48 hrs by agar well diffusion method; assay type: functional; conditions: read-out: IZ
# [12] = tested on: Acinetobacter baumannii; experiment: Antibacterial activity against clinically isolated Acinetobacter baumannii RBRJ027 assessed as inhibition of bacterial growth at 50 uM measured after 48 hrs by agar well diffusion method; assay type: functional; conditions: read-out: IZ
# [13] = tested on: Staphylococcus aureus; experiment: Antibacterial activity against Methicillin-resistant Staphylococcus aureus ATCC 33591 assessed as inhibition of bacterial growth at 50 uM measured after 48 hrs by agar well diffusion method; assay type: functional; conditions: read-out: IZ
# Method in brief: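 Agar well diffusion on Mueller Hinton agar seeded with bacteria at 0.5 McFarland. […] Incubated 48 h at 37 °C aerobically; zone of inhibition diameter (mm) measured. Triplicate.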
# [14] = tested on: Klebsiella pneumoniae; experiment: Antibacterial activity against clinically isolated Klebsiella pneumoniae RBRJ019 assessed as inhibition of bacterial growth at 50 uM measured after 48 hrs by agar well diffusion method; assay type: functional; conditions: read-out: IZ
# [15] = tested on: Staphylococcus aureus; experiment: Antibacterial activity against Staphylococcus aureus MTCC 740 assessed as inhibition of bacterial growth measured after 48 hrs by broth microdilution method; assay type: functional
# [16] = tested on: Staphylococcus aureus; experiment: Bactericidal activity against clinically isolated Methicillin-resistant Staphylococcus aureus assessed as inhibition of bacterial growth measured after 48 hrs by agar plate method; assay type: functional
# [17] = tested on: Staphylococcus aureus; experiment: Antibacterial activity against clinically isolated Methicillin-resistant Staphylococcus aureus assessed as inhibition of bacterial growth at 50 uM measured after 48 hrs by agar well diffusion method; assay type: functional; conditions: read-out: IZ
# [18] = tested on: Staphylococcus aureus; experiment: Bactericidal activity against Methicillin-resistant Staphylococcus aureus ATCC 33591 assessed as inhibition of bacterial growth measured after 48 hrs by agar plate method; assay type: functional
# Method in brief: (§1)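 MBC: aliquots from microdilution wells without colour change subcultured on drug-free Mueller Hinton agar, 48 h at 37 °C aerobically. MBC is the lowest concentration with no visible growth. Triplicate.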
# [19] = tested on: Enterobacter cloacae; experiment: Antibacterial activity against clinically isolated Enterobacter cloacae RBRJ017 assessed as inhibition of bacterial growth at 50 uM measured after 48 hrs by agar well diffusion method; assay type: functional; conditions: read-out: IZ
# [20] = tested on: Escherichia coli; experiment: Antibacterial activity against clinically isolated Escherichia coli RBRJ005 assessed as inhibition of bacterial growth at 50 uM measured after 48 hrs by agar well diffusion method; assay type: functional; conditions: read-out: IZ
# [21] = tested on: Staphylococcus aureus; experiment: Bactericidal activity against Staphylococcus aureus MTCC 740 assessed as inhibition of bacterial growth measured after 48 hrs by agar plate method; assay type: functional; method in brief: as §1
# [22] = tested on: Enterococcus faecalis; experiment: Antibacterial activity against Enterococcus faecalis MTCC 439 assessed as inhibition of bacterial growth at 50 uM measured after 48 hrs by agar well diffusion method; assay type: functional; conditions: read-out: IZ
# [23] = Selectivity index, ratio of IC50 for cytotoxicity against mouse L929 cells to MIC for antibacterial activity against clinically isolated Methicillin-resistant Staphylococcus aureus; assay type: toxicity, cell-based; conditions: read-out: Selectivity Index
# [24] = tested on: Staphylococcus aureus; experiment: Antibacterial activity against clinically isolated Staphylococcus aureus RBRJ010 assessed as inhibition of bacterial growth measured after 48 hrs by broth microdilution method; assay type: functional
# [25] = tested on: Staphylococcus aureus; experiment: Bactericidal activity against clinically isolated Staphylococcus aureus RBRJ010 assessed as inhibition of bacterial growth measured after 48 hrs by agar plate method; assay type: functional
# Method in brief: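 MBC: 10 μL from wells showing no INT colour change after broth microdilution subcultured on drug-free Mueller Hinton agar, 48 h at 37 °C aerobically; lowest concentration with no visible growth taken as MBC (μM). Triplicate.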
# [26] = Cytotoxicity against mouse L929 cells assessed as reduction in cell viability measured after 72 hrs by MTT assay; assay type: toxicity, cell-based
# Method in brief: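 L929 cells (ATCC) grown in DMEM with 10% FBS and penicillin/streptomycin at 37 °C, 5% CO2; seeded at 5 × 10^3 cells per well and exposed to serial dilutions for 72 h, paclitaxel as positive control. MTT (5 mg mL−1), formazan dissolved in DMSO, absorbance at 490 nm; viability relative to control after blank subtraction; IC50 in μM.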
# [27] = target: T1, 4,4'-diapophytoene synthase (Staphylococcus aureus, UniProt A9JQL9); experiment: Inhibition of Staphylococcus aureus CrtM
# T1 sequence (A9JQL9 whole entry): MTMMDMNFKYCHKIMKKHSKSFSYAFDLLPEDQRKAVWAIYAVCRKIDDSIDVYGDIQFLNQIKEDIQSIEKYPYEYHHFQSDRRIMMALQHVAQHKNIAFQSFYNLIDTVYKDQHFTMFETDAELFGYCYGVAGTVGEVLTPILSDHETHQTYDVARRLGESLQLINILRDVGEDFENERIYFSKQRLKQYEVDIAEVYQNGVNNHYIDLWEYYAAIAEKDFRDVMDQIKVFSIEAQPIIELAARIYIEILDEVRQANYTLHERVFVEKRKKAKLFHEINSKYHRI
SMILES,zone of inhibition at 50 µM [1] [mm],zone of inhibition at 50 µM [2] [mm],zone of inhibition at 50 µM [3] [mm],zone of inhibition at 50 µM [4] [mm],MIC [5] [µM],zone of inhibition at 50 µM [6] [mm],zone of inhibition at 50 µM [7] [mm],zone of inhibition at 50 µM [8] [mm],MIC [9] [µM],zone of inhibition at 50 µM [10] [mm],zone of inhibition at 50 µM [11] [mm],zone of inhibition at 50 µM [12] [mm],zone of inhibition at 50 µM [13] [mm],zone of inhibition at 50 µM [14] [mm],MIC [15] [µM],MBC [16] [µM],zone of inhibition at 50 µM [17] [mm],MBC [18] [µM],zone of inhibition at 50 µM [19] [mm],zone of inhibition at 50 µM [20] [mm],other results
Cc1ccc(C(C)C)c(OCc2cn(CCCN3C(=O)C(=O)c4cc(I)ccc43)nn2)c1,11.1,11.2,12.3,19,62.5,14.2,20.2,13.2,62.5,11.6,12.7,11.5,20.5,11.3,31.2,125,20.2,125,13.7,12.3,MBC [21]: 125 µM; zone of inhibition at 50 µM [22]: 11.7 mm
Cc1ccc(C(C)C)c(OCc2cn(CCCN3C(=O)C(=O)c4cc(F)ccc43)nn2)c1,15.3,16.2,15.2,23.2,15.6,16.2,24.1,15.2,62.5,16,14.3,14.7,20.3,15.4,7.8,31.2,22.2,125,15.3,16.2,selectivity ratio [23]: 2; MIC [24]: 7.8 µM; MBC [25]: 15.6 µM; IC50 at 72 h [26]: 31200 nM; MBC [21]: 15.6 µM; zone of inhibition at 50 µM [22]: 16.4 mm
Cc1ccc(C(C)C)c(OCc2cn(CCCN3C(=O)C(=O)c4cc(Br)ccc43)nn2)c1,12.2,15.5,14.3,19.3,31.2,17.2,21.2,14.1,62.5,11.4,13.3,11.2,21.5,13.2,31.2,62.5,21.2,125,14.2,15.4,MBC [21]: 62.5 µM; zone of inhibition at 50 µM [22]: 12.1 mm
O=P(O)(O)C(CCCc1ccc(-c2ccccc2)cc1)P(=O)(O)O,–,–,–,–,–,–,–,–,–,–,–,–,–,–,–,–,–,–,–,–,Ki [27]: 0.2 nM
CC(=O)O[C@H]1C(=O)[C@@]2(C)[C@H]([C@H](OC(=O)c3ccccc3)[C@]3(O)C[C@H](OC(=O)[C@H](O)[C@@H](NC(=O)c4ccccc4)c4ccccc4)C(C)=C1C3(C)C)[C@]1(OC(C)=O)CO[C@@H]1C[C@@H]2O [PACLITAXEL],–,–,–,–,–,–,–,–,–,–,–,–,–,–,–,–,–,–,–,–,IC50 at 72 h [26]: 62.5 nM
O=P(O)(O)C(CCCc1ccc(-c2ccccc2)cc1)S(=O)(=O)O (stereo not drawn),–,–,–,–,–,–,–,–,–,–,–,–,–,–,–,–,–,–,–,–,Ki [27]: 6 nM
